From ChEMBL document CHEMBL3046139, “Preparation and phytotoxicity of novel kaurane diterpene amides with potential use as herbicides” (J Agric Food Chem, 2008)
Calls of active or inactive are those of the source.

How the values were obtained:
Assay type in all cases: functional, organism-based
Lactuca sativa [1] = test: Phytotoxicity in Lactuca sativa cv. Grand Rapids (lettuce) assessed as inhibition of shoot length at 1 mM measured 5 days post compound treatment
Procedure, shortened: (§1)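 Test solutions in deionized water, buffered with 10 mM MES and adjusted to pH 6.0-6.5 with NaOH. Concentrations below 10^-3 M made by dilution series. Osmotic pressure 30-38 mOsmolar. Petri dishes sealed with Parafilm and kept in the dark at 25 °C for 5 days, in triplicate. Seed counted as germinated when radicle was at least 0.2 mm. Radicle and shoot lengths measured by pachymeter with dishes held at 4 °C. Results given as percent difference from untreated control means. Student's t-test, P ≤ 0.05.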

Lactuca sativa [2] = test: Phytotoxicity in Lactuca sativa cv. Grand Rapids (lettuce) assessed as inhibition of radicle length at 1 mM measured 5 days post compound treatment; procedure, shortened: as §1
Lactuca sativa [3] = test: Phytotoxicity in Lactuca sativa cv. Grand Rapids (lettuce) assessed as inhibition of seed germination at 1 mM measured 5 days post compound treatment; procedure, shortened: as §1
Lactuca sativa [4] = test: Phytotoxicity in Lactuca sativa cv. Grand Rapids (lettuce) assessed as inhibition of seed germination at 10 uM measured 5 days post compound treatment; procedure, shortened: as §1
Lactuca sativa [5] = test: Phytotoxicity in Lactuca sativa cv. Grand Rapids (lettuce) assessed as inhibition of seed germination at 0.1 uM measured 5 days post compound treatment; procedure, shortened: as §1
Lactuca sativa [6] = test: Stimulation of radicle growth in Lactuca sativa cv. Grand Rapids (lettuce) at 0.1 uM measured 5 days post compound treatment; procedure, shortened: as §1
Lactuca sativa [7] = test: Stimulation of shoot growth in Lactuca sativa cv. Grand Rapids (lettuce) at 0.1 uM measured 5 days post compound treatment; procedure, shortened: as §1
Lactuca sativa [8] = test: Stimulation of shoot growth in Lactuca sativa cv. Grand Rapids (lettuce) at 10 uM measured 5 days post compound treatment; procedure, shortened: as §1
Lactuca sativa [9] = test: Stimulation of radicle growth in Lactuca sativa cv. Grand Rapids (lettuce) at 10 uM measured 5 days post compound treatment; procedure, shortened: as §1
Lactuca sativa [10] = test: Stimulation of seed germination in Lactuca sativa cv. Grand Rapids (lettuce) at 0.1 uM measured 5 days post compound treatment; procedure, shortened: as §1
Lactuca sativa [11] = test: Stimulation of seed germination in Lactuca sativa cv. Grand Rapids (lettuce) at 1 mM measured 5 days post compound treatment; procedure, shortened: as §1

C=C1C[C@@]23CC[C@@H]4[C@](C)(C(=O)NCCCN)CCC[C@@]4(C)C2=CC[C@@H]1C3
active: inhibition (Lactuca sativa [1]) | inhibition (Lactuca sativa [2]) | inhibition (Lactuca sativa [3]) | inhibition (Lactuca sativa [4]) | inhibition (Lactuca sativa [5])

C=C1C[C@@]23CC[C@H]4[C@@](C)(CCC[C@@]4(C)C(=O)N4CCOCC4)[C@@H]2CC[C@@H]1C3
active: inhibition (Lactuca sativa [1]) | inhibition (Lactuca sativa [2]) | inhibition (Lactuca sativa [3]) | inhibition (Lactuca sativa [4]) | inhibition (Lactuca sativa [5])

C=C1C[C@@]23CC[C@@H]4[C@](C)(C(=O)N5CCNCC5)CCC[C@@]4(C)C2=CC[C@@H]1C3
active: Activity (Lactuca sativa [6]) | Activity (Lactuca sativa [7]) | inhibition (Lactuca sativa [1]) | inhibition (Lactuca sativa [2]) | Activity (Lactuca sativa [8]) | Activity (Lactuca sativa [9]) | inhibition (Lactuca sativa [3]) | inhibition (Lactuca sativa [4]) | inhibition (Lactuca sativa [5])

C=C1C[C@@]23CC[C@H]4[C@@](C)(CCC[C@@]4(C)C(=O)NCCCCCC)[C@@H]2CC[C@@H]1C3
active: inhibition (Lactuca sativa [1]) | inhibition (Lactuca sativa [2]) | inhibition (Lactuca sativa [3]) | inhibition (Lactuca sativa [4]) | inhibition (Lactuca sativa [5])

C=C1C[C@@]23CC[C@H]4[C@@](C)(CCC[C@@]4(C)C(=O)NCCCCN)[C@@H]2CC[C@@H]1C3
active: Activity (Lactuca sativa [10]) | inhibition (Lactuca sativa [1]) | inhibition (Lactuca sativa [2]) | inhibition (Lactuca sativa [3])

C=C1C[C@@]23CC[C@@H]4[C@](C)(C(=O)NCCCCCC)CCC[C@@]4(C)C2=CC[C@@H]1C3
active: inhibition (Lactuca sativa [1]) | inhibition (Lactuca sativa [2]) | inhibition (Lactuca sativa [3]) | inhibition (Lactuca sativa [4]) | inhibition (Lactuca sativa [5])

C=C1C[C@@]23CC[C@H]4[C@@](C)(CCC[C@@]4(C)C(=O)NCCCN)[C@@H]2CC[C@@H]1C3
active: inhibition (Lactuca sativa [1]) | inhibition (Lactuca sativa [2]) | inhibition (Lactuca sativa [3]) | inhibition (Lactuca sativa [4]) | inhibition (Lactuca sativa [5])

C=C1C[C@@]23CC[C@@H]4[C@](C)(C(=O)N5CCOCC5)CCC[C@@]4(C)C2=CC[C@@H]1C3
active: inhibition (Lactuca sativa [1]) | inhibition (Lactuca sativa [2]) | inhibition (Lactuca sativa [3]) | inhibition (Lactuca sativa [4]) | inhibition (Lactuca sativa [5])

C=C1C[C@@]23CC[C@@H]4[C@](C)(C(=O)NCCN)CCC[C@@]4(C)C2=CC[C@@H]1C3
active: inhibition (Lactuca sativa [1]) | inhibition (Lactuca sativa [2]) | inhibition (Lactuca sativa [3]) | inhibition (Lactuca sativa [4]) | inhibition (Lactuca sativa [5])

C=C1C[C@@]23CC[C@H]4[C@@](C)(CCC[C@@]4(C)C(=O)Nc4ccccc4)[C@@H]2CC[C@@H]1C3
active: inhibition (Lactuca sativa [1]) | inhibition (Lactuca sativa [2]) | inhibition (Lactuca sativa [3]) | inhibition (Lactuca sativa [4]) | inhibition (Lactuca sativa [5])

C=C1C[C@@]23CC[C@@H]4[C@](C)(C(=O)Nc5ccccc5)CCC[C@@]4(C)C2=CC[C@@H]1C3
active: inhibition (Lactuca sativa [1]) | inhibition (Lactuca sativa [2]) | inhibition (Lactuca sativa [3]) | inhibition (Lactuca sativa [4]) | inhibition (Lactuca sativa [5])

C=C1C[C@@]23CC[C@H]4[C@@](C)(CCC[C@@]4(C)C(=O)NCCN)[C@@H]2CC[C@@H]1C3
active: inhibition (Lactuca sativa [1]) | inhibition (Lactuca sativa [2]) | inhibition (Lactuca sativa [3]) | inhibition (Lactuca sativa [4]) | inhibition (Lactuca sativa [5])

C=C1C[C@@]23CC[C@@H]4[C@](C)(C(=O)NCCCCN)CCC[C@@]4(C)C2=CC[C@@H]1C3
active: Activity (Lactuca sativa [10]) | inhibition (Lactuca sativa [1]) | inhibition (Lactuca sativa [2]) | inhibition (Lactuca sativa [3])

C=C1C[C@@]23CC[C@H]4[C@@](C)(CCC[C@@]4(C)C(=O)NC4CCCCC4)[C@@H]2CC[C@@H]1C3
active: inhibition (Lactuca sativa [1]) | inhibition (Lactuca sativa [2]) | inhibition (Lactuca sativa [3]) | inhibition (Lactuca sativa [4]) | inhibition (Lactuca sativa [5])

C=C1C[C@@]23CC[C@@H]4[C@](C)(C(=O)NC5CCCCC5)CCC[C@@]4(C)C2=CC[C@@H]1C3
active: inhibition (Lactuca sativa [1]) | inhibition (Lactuca sativa [2]) | inhibition (Lactuca sativa [3]) | inhibition (Lactuca sativa [4]) | inhibition (Lactuca sativa [5])

C=C1C[C@@]23CC[C@H]4[C@@](C)(CCC[C@@]4(C)C(=O)N4CCNCC4)[C@@H]2CC[C@@H]1C3
active: Activity (Lactuca sativa [6]) | Activity (Lactuca sativa [7]) | inhibition (Lactuca sativa [1]) | inhibition (Lactuca sativa [2]) | Activity (Lactuca sativa [8]) | Activity (Lactuca sativa [9]) | inhibition (Lactuca sativa [3]) | inhibition (Lactuca sativa [4]) | inhibition (Lactuca sativa [5])

C=C1C[C@]23C[C@@]1(O)CC[C@H]2[C@@]12C=C[C@H](O)[C@@](C)(C(=O)O1)[C@H]2[C@@H]3C(=O)O
active: Activity (Lactuca sativa [11])
